Source: publication PMC3137751 (Biochemistry, 2010)
Changes are numbered by the printed parent chain. “And” between values parts separate entries of the source, which are not always exact repeats. Equal entries are not always repeated. Marks after values point to notes of the source that are not given here.

Columns and labels:
^-5IDH1/IDH2 enzyme = molecular target: T1, ^-5IDH1/IDH2 enzyme (Saccharomyces cerevisiae, UniProt P28241+P28834); assay: Ligand protection from diamide-induced inactivation; format: biochemical, yeast
T1 sequence (P28834 17-360 limits assumed): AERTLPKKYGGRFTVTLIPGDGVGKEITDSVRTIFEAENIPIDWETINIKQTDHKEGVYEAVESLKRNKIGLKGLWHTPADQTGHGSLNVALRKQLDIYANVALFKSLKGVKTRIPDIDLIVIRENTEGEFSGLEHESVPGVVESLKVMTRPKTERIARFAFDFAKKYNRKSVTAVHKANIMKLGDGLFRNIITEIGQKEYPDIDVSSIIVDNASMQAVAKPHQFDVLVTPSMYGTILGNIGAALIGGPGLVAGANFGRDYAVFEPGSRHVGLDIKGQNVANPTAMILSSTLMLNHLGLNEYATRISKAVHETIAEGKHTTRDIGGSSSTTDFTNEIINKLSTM
T1 sequence (P28241 16-369): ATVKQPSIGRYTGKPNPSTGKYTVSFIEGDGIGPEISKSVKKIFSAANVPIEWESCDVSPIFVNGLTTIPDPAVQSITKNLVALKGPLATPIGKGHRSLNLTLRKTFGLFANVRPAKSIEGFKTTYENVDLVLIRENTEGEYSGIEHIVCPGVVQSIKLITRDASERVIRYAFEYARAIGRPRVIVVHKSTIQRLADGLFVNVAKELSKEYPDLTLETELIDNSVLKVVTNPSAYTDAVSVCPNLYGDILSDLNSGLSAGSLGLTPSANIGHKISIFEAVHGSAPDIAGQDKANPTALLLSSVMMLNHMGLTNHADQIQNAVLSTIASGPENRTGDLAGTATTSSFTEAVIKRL

[1] = molecular target: T2, wild-type IDH1/IDH2 enzyme (Saccharomyces cerevisiae, UniProt P28241+P28834); assay: as above; format: biochemical, yeast
T2 sequence (P28834 12-360): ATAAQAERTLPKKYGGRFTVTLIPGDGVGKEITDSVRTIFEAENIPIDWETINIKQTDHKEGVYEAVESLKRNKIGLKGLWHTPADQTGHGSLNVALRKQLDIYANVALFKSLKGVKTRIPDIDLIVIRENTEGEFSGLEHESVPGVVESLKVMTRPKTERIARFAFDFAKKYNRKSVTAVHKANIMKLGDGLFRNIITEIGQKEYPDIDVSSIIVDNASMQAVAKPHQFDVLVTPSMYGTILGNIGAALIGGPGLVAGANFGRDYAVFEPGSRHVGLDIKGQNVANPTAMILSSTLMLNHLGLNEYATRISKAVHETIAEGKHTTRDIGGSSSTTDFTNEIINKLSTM
T2 sequence (P28241 16-369): T1 sequence (P28241 16-369)

[2] = molecular target: ^-5IDH1^G15D/IDH2 enzyme (tetrameric) (Saccharomyces cerevisiae, UniProt P28241+P28834, G26D); assay: Diamide inhibition of catalytic activity; format: biochemical, yeast
[3] = molecular target: IDH1^G15D/IDH2 enzyme (tetrameric) (Saccharomyces cerevisiae, UniProt P28241+P28834, G26D); assay: Diamide inhibition of catalytic activity; format: biochemical, yeast
[4] = molecular target: T3, IDH1/IDH2 enzyme (wild-type, octameric) (Saccharomyces cerevisiae, UniProt P28241+P28834); assay: Diamide inhibition of catalytic activity; format: biochemical, yeast
T3 sequence (P28834 12-360): T2 sequence (P28834 12-360)
T3 sequence (P28241 16-369): T1 sequence (P28241 16-369)
Summary of the method: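 Purified His-tagged enzyme (E. coli BL21-Gold (DE3), IPTG-induced, Ni-NTA purified) at 1 μM in 50 mM Tris-HCl pH 7.4 is held 2 h on ice with a range of diamide concentrations from a fresh water stock. Activity is then assayed (40 mM Tris-HCl pH 7.4, 1 mM D-isocitrate, 4 mM MgCl2, 0.5 mM NAD+; NADH formation, 24 °C). Untreated activity is set as 100%, and the 50% value is read from the graphs.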

IDH1^G15D/IDH2 enzyme = molecular target: T4, IDH1^G15D/IDH2 enzyme (Saccharomyces cerevisiae, UniProt P28241+P28834, G26D); format: biochemical, yeast; details: 10 μM diamide, 2 h
T4 sequence (P28834 12-360 G26D): T2 sequence (P28834 12-360) with G15D
T4 sequence (P28241 16-369): T1 sequence (P28241 16-369)

[5] = molecular target: ^-5IDH1/IDH2 enzyme (truncated, octameric) (Saccharomyces cerevisiae, UniProt P28241+P28834); assay: Diamide inhibition of catalytic activity; format: biochemical, yeast
IDH1/IDH2 enzyme = molecular target: T5, IDH1/IDH2 enzyme (Saccharomyces cerevisiae, UniProt P28241+P28834); format: biochemical, yeast; details: no or low concentration (10 μM) of diamide, 2 h
T5 sequence (P28834 12-360): T2 sequence (P28834 12-360)
T5 sequence (P28241 16-369): T1 sequence (P28241 16-369)
Summary of the method: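 Affinity-purified His-tagged enzyme (1 μM in 50 mM Tris-HCl pH 7.4) is treated 2 h on ice with 0 or 10 μM diamide. Then 3.5 μg samples are run on […] and stained with Coomassie blue to see the IDH2 Cys-150 disulfide band.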

[6] = molecular target: ^-5IDH1^D168K/IDH2 enzyme (tetrameric) (Saccharomyces cerevisiae, UniProt P28241+P28834, D179K); assay: Diamide inhibition of catalytic activity; format: biochemical, yeast
cross-linking = molecular target: the molecule itself; assay: cross-linking
[7] = test system: Yeast NAD+-specific isocitrate dehydrogenase (IDH); assay: Kinetic analyses: isocitrate saturation velocity curves of purified IDH enzymes; format: biochemical
Summary of the method: (§1)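 His-tagged IDH purified by Ni2+-NTA, stored at −20 °C in elution buffer with 20% glycerol, quantified by A280. Assays at 24 °C used 40 mM Tris-HCl pH 7.4, 4 mM MgCl2 and 0.5 mM NAD+. D-isocitrate was varied 0–5 mM, with or without 100 μM AMP, and NADH formation was followed. Apparent S0.5 and Hill coefficients came from saturation curves, Vmax as maximum velocity per mg, over two independent experiments.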

[8] = molecular target: T6, Yeast NAD+-specific isocitrate dehydrogenase (IDH) (Saccharomyces cerevisiae, UniProt P28241+P28834); assay: as above; format: biochemical; details: 100 μM AMP
T6 sequence (P28834 12-360): T2 sequence (P28834 12-360)
T6 sequence (P28241 16-369): T1 sequence (P28241 16-369)
Summary of the method: as §1

[9] = 2 h, read-out: reduction in activity

Sequence of ^-5IDH1^D168K/IDH2 enzyme (tetrameric) (P28834 17-360 D179K, one chain of several): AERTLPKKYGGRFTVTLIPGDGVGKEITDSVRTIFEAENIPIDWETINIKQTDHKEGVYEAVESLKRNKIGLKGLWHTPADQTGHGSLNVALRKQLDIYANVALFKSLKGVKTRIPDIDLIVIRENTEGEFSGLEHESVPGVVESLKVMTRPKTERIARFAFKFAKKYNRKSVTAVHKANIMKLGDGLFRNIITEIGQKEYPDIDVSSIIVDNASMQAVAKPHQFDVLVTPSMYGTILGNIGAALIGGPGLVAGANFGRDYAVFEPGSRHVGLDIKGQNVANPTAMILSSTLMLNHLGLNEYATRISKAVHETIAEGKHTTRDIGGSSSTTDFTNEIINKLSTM
Sequence of IDH1^G15D/IDH2 enzyme (tetrameric) (P28834 12-360 G26D, one chain of several): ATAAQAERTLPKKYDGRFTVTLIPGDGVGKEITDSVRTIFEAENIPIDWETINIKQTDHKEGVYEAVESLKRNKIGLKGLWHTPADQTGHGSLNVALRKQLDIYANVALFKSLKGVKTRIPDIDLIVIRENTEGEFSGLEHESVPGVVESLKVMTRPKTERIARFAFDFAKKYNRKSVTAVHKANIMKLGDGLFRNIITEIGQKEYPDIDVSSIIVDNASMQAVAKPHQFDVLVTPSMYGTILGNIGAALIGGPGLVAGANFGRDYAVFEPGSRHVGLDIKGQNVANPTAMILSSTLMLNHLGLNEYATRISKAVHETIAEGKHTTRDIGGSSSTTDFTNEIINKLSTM
Sequence of ^-5IDH1^G15D/IDH2 enzyme (tetrameric) (P28834 17-360 G26D, one chain of several): as the sequence (P28834 17-360 D179K, one chain of several) above, with G10D, K163D counted along it

O=C(O)CC(O)(CC(=O)O)C(=O)O [citrate]
effect of citrate preincubation on diamide inhibition (^-5IDH1/IDH2 enzyme; increasing citrate (0 to 100 mM), 4 mM MgCl2, 100 μM AMP before 0.16 mM diamide): essentially no effect | effect of citrate preincubation on diamide inhibition ([1]; 100 mM citrate, 4 mM MgCl2, 100 μM AMP for 15 min before 0.5 mM diamide): no inhibition by diamide was observed

CN(C)C(=O)/N=N/C(=O)N(C)C [diamide]
IC50 [2]: 7.5 µM | IC50 [3]: 6.5 µM | IC50 [4]: 500 µM | inhibition at 160 µM (^-5IDH1/IDH2 enzyme; [9]): 43% | inhibition at 500 µM [1, 9]: 63% | formation of IDH2 Cys-150 disulfide bond (IDH1^G15D/IDH2 enzyme): most of the IDH2 subunit is present as the disulfide bond form | IC50 [5]: 160 µM | increase in sensitivity to diamide relative to the IDH1/IDH2 enzyme ([5]; ^-5IDH1/IDH2 vs IDH1/IDH2, 120 min): ~ 3 fold and 3 fold | formation of IDH2 Cys-150 disulfide bond (IDH1/IDH2 enzyme): no formation of this bond | IC50 [6]: 13 µM

B1: IDH2 subunit (natural protein, yeast)
chain: T1 sequence (P28241 16-369)
binding result (cross-linking): binds

B2: IDH1/IDH2: wild-type yeast NAD+-specific isocitrate dehydrogenase, octamer of IDH1 and IDH2 subunits, histidine tag on IDH1 (protein)
chain 1: T2 sequence (P28834 12-360)
chain 2: T1 sequence (P28241 16-369)
modifications: left off: histidine tag, C-terminal, kept
Hill coef. with respect to isocitrate, − AMP ([7]; absence of AMP): 3.1 | Vmax (apparent), + AMP ([7]; isocitrate velocity saturation curve, presence of 100 μM AMP): 32.3/32.3 (±0.7/0.4) ^b units/mg | Hill coef. with respect to isocitrate, + AMP ([7]; presence of 100 μM AMP): 3.5 | increase in the apparent affinity for isocitrate in the presence of AMP [8]: ~ 5 fold
